Screens as filed in PubChem.
The list is not random: actives were taken first. Their share in the collection is about 1.5%.
CCR6 antagonist: blocks CCL20-driven beta-arrestin recruitment at human CCR6; P51684; 0.49% of 340,000 active; CHO-K1 CCR6 PathHunter beta-arrestin, luminescence, CCL20-stimulated; AID 493098; inhibition, % at 20 µM;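 active = compounds whose inhibition of the agonist-driven luminescence signal at 20 µM reaches about 50%, limit read from the data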;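 note: cells stimulated with CCL20 at 14 nM final; plate controls were DMSO with CCL20 for no effect and DMSO without agonist for full effect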
Target sequence (P51684 whole entry, looked up): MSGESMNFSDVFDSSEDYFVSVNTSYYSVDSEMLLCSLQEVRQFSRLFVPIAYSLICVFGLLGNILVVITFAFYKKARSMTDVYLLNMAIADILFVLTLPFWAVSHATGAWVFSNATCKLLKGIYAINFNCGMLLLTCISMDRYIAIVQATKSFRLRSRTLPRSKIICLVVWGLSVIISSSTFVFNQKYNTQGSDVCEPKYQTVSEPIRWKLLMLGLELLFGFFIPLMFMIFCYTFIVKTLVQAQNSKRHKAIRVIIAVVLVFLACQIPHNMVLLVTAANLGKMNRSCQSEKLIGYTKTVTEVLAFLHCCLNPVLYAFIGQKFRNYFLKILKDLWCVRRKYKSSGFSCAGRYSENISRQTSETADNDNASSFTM
EBI2 antag: antagonists of human EBI2 receptor. AID 651636. inhibition, % at 5 µM. P32249. EBI2 beta-arrestin recruitment, luminescence, 7a,25-OHC stimulated. 0.81% of 360,000 active; in the data active = inhibition above about 38%;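 note: enzyme fragment complementation signal reports receptor beta-arrestin coupling in cells; 0% = agonist plus DMSO wells and 100% = wells without agonist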
APJ antagonist: antagonists of human APJ apelin receptor. CHO-K1 APJ beta-arrestin complementation, luminescence. inhibition, % at 20 µM. 0.32% of 330,000 active;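 active = inhibition above about 40% at 20 µM, limit read from the data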;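 note: cells challenged with 10 nM apelin-13 agonist together with compound; plate controls were apelin-13 plus DMSO wells for no effect and DMSO wells lacking apelin-13 for full effect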
APJ agonist: agonists of human APJ apelin receptor; P35414; CHO-K1 APJ PathHunter beta-arrestin, luminescence; 0% DMSO wells, 100% apelin; activation, % at 20 µM; 0.11% of 330,000 active; AID 2520;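 active = activation more than six SD over the plate average, tested at 20 µM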;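 note: 0% = DMSO alone and 100% = apelin-13 at 10 nM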
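Material: CHO-K1 APJ beta-arrestin complementation cell line; Input: cell density 1000 per well; Incubation: compound stimulation 90 min at 25 °C, detection 60 min; Signal: luminescence from split beta-galactosidase complementation, Galacton Star/Emerald II substrate; Controls: DMSO-only wells as negative, 10 nM Apelin-13 as positive control.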
CXCR6 block: inhibitors of human CXCR6 receptor | CHO-K1 PathHunter CXCR6 beta-arrestin, luminescence | O00574 | 0.36% of 360,000 active | inhibition, % at 20 µM; in the data active = inhibition above about 34%, passing the limit was not always enough;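 note: antagonist mode with CXCL16 agonist at 10 nM final; 0% = 10 nM CXCL16 with DMSO and 100% = unstimulated wells without agonist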
EBI2 conf: confirmation of human EBI2 receptor antagonists. shares compounds with EBI2 antag. EBI2 beta-arrestin luminescence, 7a,25-OHC antagonism. inhibition, % at 5 µM. 29% of 2,400 active;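 active = inhibition of at least 50%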
EBI2 agonist: activates EBI2, counter-screen for EBI2 antagonists | activation, % at 5 µM | 2,400 tested, under 10 active | EBI2-expressing cells, agonist mode, luminescence, 60 min; 0% vehicle, 100% 7α,25-dihydroxycholesterol control | shares compounds with EBI2 antag;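 active = activation of at least 50%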
bGal cs: beta-galactosidase inhibition counter-screen | inhibition, % at 5 µM | shares compounds with EBI2 antag | AID 652176 | purified beta-galactosidase, luminescent Galacton Star, 15 min | 1% of 2,400 active;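 active = replicate-average signal at least 3 plate SD below neutral wells, shown as high inhibition, flagging enzyme-inhibiting false positives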;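 note: 0% = DMSO wells with enzyme and 100% = wells lacking enzyme; higher means stronger loss of beta-gal luminescence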
* marks the source's active call; other numbers are inactive results; · = no result shown.

SMILES	CCR6 antagonist	EBI2 antag	APJ antagonist	APJ agonist	CXCR6 block	EBI2 conf	EBI2 agonist	bGal cs
COc1ccc(/C=C/c2ccc3c(Br)ccc(O)c3n2)cc1	22	2	-1	-1	9	·	·	·
O=C1O/C(=C/c2ccccc2)c2ccccc21	16	-1	1	-1	12	·	·	·
COc1cc(/C=N/NC(=O)Nc2cccc3nsnc23)cc(OC)c1OC	-19	-4	·	·	1	·	·	·
CCN(CC(=O)NCc1ccc(Cl)cc1)C(=O)/C=C/c1ccco1	2	-7	8	-1	-2	·	·	·
Cc1ccc(/C=C/C(=O)Nc2ccc(O)c3c(=O)cc(-c4ccccc4Cl)oc23)cc1	8	44*	7	-3	5	27	0	7
CCC(=O)N1CCc2cc(S(=O)(=O)CCC(=O)NCc3cccc(OC)c3)ccc21	13	-2	13	-6	-2	·	·	·
CSc1ccc(/C=C/C(=O)Nc2ccccc2)cc1	11	28	7	0	-3	·	·	·
COc1ccccc1C(=O)NCC(=O)OC(C)C(=O)N(C)C1CCCCC1 (configuration not stated)	2	-3	21	-1	6	·	·	·
CCC(C(=O)OCC(=O)Nc1ccc(OC)cc1OC)c1ccccc1 (configuration not stated)	10	-3	3	-1	-6	·	·	·
O=C(N/N=C/c1ccc2c(c1)OCO2)C1CC1	7	0	-4	-3	1	·	·	·
O=C(COc1ccc2ccccc2c1)N1CCNCC1	2	10	-21	-2	-8	·	·	·
COc1ccc([C@H]2CC(=O)C=C(C#CC(C)(C)C)C2)cc1	14	66*	-12	1	-18	67*	0	-11
O=C1N=C(N2CCCCC2)S/C1=C\c1ccc(Br)cc1	-2	87*	2	-1	4	58*	0	-15
CC(=O)N1CCOc2ccc(S(=O)(=O)N3CCC(C(=O)NCc4ccc(C)cc4)CC3)cc21	4	94*	-20	-2	5	85*	1	8
O=C(NCc1ccc(F)cc1)N1CCN(S(=O)(=O)c2ccccc2F)CC1	-9	13	-5	-2	-4	·	·	·
Cc1ccc(N2CCN(C(=O)c3cc(-c4ccc(F)cc4)[nH]c3C)CC2C)cc1 (configuration not stated)	-16	53*	-23	-1	8	33	1	6
COc1ccc(NC(=O)c2ccc(CN3CCN(c4ccccc4)CC3)cc2)cc1	-12	61*	8	-1	5	23	2	8
COc1ccc(-c2nnc(SCc3nnc(-c4ccccc4)o3)n2-c2ccccc2)cc1	23	27	10	0	4	·	·	·
COc1ccc(CN2CCN(C(=O)c3ccc(S(=O)(=O)N4CCCCCC4)cc3)CC2)cc1	-7	-1	-18	2	1	·	·	·
Brc1cccc(-c2nnc3sc(CN4CCCCC4)cn23)c1	2	6	10	-4	-6	·	·	·
O=C(c1ccc(F)cc1)C1CCN(C(=O)c2ccc(Cl)cc2)CC1	19	83*	·	·	-7	54*	0	-12
O=C(CC[C@H]1O[C@@H](n2ccc(=O)[nH]c2=O)[C@H](O)[C@@H]1O)NCC(c1ccccc1)c1ccccc1	·	-18	·	·	3	·	·	·
Cc1ccc2nc(-c3ccccc3Cl)cc(C(=O)Nc3cc(C)on3)c2c1	6	60*	1	-2	-2	46	-1	-3
CC(NC(=O)C(=O)NCCc1c[nH]c2ccccc12)c1ccccc1 (configuration not stated)	-1	61*	5	1	14	34	1	7
Cc1ccc(CNC(=O)c2ccc(-n3cccc3)cc2)cc1	14	47*	·	·	-2	3	-1	-11
SMILES	CCR6 antagonist	EBI2 antag	APJ antagonist	APJ agonist	CXCR6 block	EBI2 conf	EBI2 agonist	bGal cs
CC(C)COC(=O)C(C#N)c1nc2ccccc2nc1N1CCN(Cc2ccccc2)CC1 (configuration not stated)	25	46*	4	5	16	33	0	7
Cc1nn(C2CCS(=O)(=O)C2)c(C)c1CN(C)C(=O)c1cccc(Cl)c1 (configuration not stated)	11	4	5	-4	-3	·	·	·
COC(=O)N/N=C/c1cc(N=Nc2ccccc2)ccc1O	39	-11	-17	1	29	·	·	·
COC(=O)[C@]12CCCCC=C1N(Cc1ccco1)C(=O)[C@H](CC(=O)NCCCN1CCCC1=O)C2	·	-14	·	·	4	·	·	·
CCN(c1ccc(NC(=O)COC(=O)c2ccc(C)s2)cc1)C(C)C	3	50*	0	1	4	34	0	7
CN(C)N=Nc1ccc(-c2cn(Cc3ccccc3)cn2)cc1	-14	45*	-27	0	1	39	1	0
Cc1ccc(Oc2ccc(C(=O)NC3CCSC3=O)cn2)cc1 (configuration not stated)	-21	49*	2	0	1	29	-1	-12
Cc1ccc(OCCOC(=O)C2CCN(S(=O)(=O)c3ccc(C)c(C)c3)CC2)cc1	2	56*	11	-2	-1	26	0	7
O=C(/C=C/c1cccs1)N1CCN(Cc2ccc3c(c2)OCO3)CC1	4	64*	-10	5	9	44	-1	-13
CCN(CC)c1ccc(NC(=O)COc2ccc(C)cc2)cc1	11	48*	-8	1	-8	5	-1	-13
CCOCCCNS(=O)(=O)c1ccc(NC(=O)C2CC(=O)N(c3ccc(C)cc3)C2)cc1 (configuration not stated)	20	65*	3	-2	-4	39	-2	-12
O=C(NC1CCN(C(=O)c2ccccc2Br)CC1)c1ccccc1	4	3	-13	-2	1	·	·	·
COc1ccc(S(=O)(=O)N2CCN(C(=O)c3cc(-c4ccc(C)cc4)n[nH]3)CC2)cc1	9	74*	-21	-3	4	49	2	3
O=C(NCc1ccc(F)cc1)C1CCN(S(=O)(=O)c2ccc(Br)s2)CC1	26	52*	9	-1	-2	19	-1	-4
COc1ccc(C2=NN(CN3C(=O)C(=O)c4ccccc43)C(c3cccc([N+](=O)[O-])c3)C2)cc1 (configuration not stated)	24	7	-35	1	0	·	·	·
Cn1nc(Oc2ncc(C(F)(F)F)cc2Cl)cc1C(F)(F)F	1	66*	-5	1	4	8	-2	-13
CC(CC(=O)OCC(=O)Nc1ccc2[nH]c(=O)[nH]c2c1)c1ccccc1 (configuration not stated)	5	2	9	-2	-3	·	·	·
CCCNC(=O)C1(C)CCCN(Cc2ccccc2Cl)C1 (configuration not stated)	·	-2	·	·	2	·	·	·
